Test results as given in ChEMBL document CHEMBL1124898, “Novel agents effective against solid tumors: the diarylsulfonylureas. Synthesis, activities, and analysis of quantitative structure-activity relationships” (J Med Chem, 1990).
Converted amounts (≈) assume the structure as drawn.

Tests used:
CCRF-CEM = experiment: Concentration required to inhibit growth of CCRF-CEM cells in culture for 72 hr to 50% of control growth; format: functional, cell-based; details: Homo sapiens
[1] = Antitumor activity in vivo against the 6C3HED lymphosarcoma dosed for 10 days at 150 mg/kg; format: functional; details: Mus musculus, 192 h, in the assay text read “dosed for 8 days” for “dosed for 10 days”
Procedure, shortened: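 Tumor fragments (about 1–2 mm) implanted sc via trochar into a subaxillary site of syngeneic mice (C3H, C57BL/6, Balb/C or DBA/2) or Holtz rats. Groups were 7–10 randomized animals. Compound was suspended in 2.5% Emulphor in 0.9% saline and given orally by gavage or ip, usually from the day after implantation. Tumor volume versus untreated controls was measured one day after the final dose and reported as % inhibition. Scoring bands: +++ 95–100%, ++ 80–94%.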

[2] = Antitumor activity in vivo against the 6C3HED lymphosarcoma, dosed for 8 days at 300 mg/kg; details: Mus musculus, 192 h

Row | Structure (SMILES) | IC50 (CCRF-CEM) | inhibition in vivo at 150 mg/kg [1] | inhibition in vivo at 300 mg/kg [2]
1 | O=C(Nc1ccc(Cl)cc1)NS(=O)(=O)c1cccc(Cl)c1 | 9 µg/mL (≈ 26.1 µM) | 98% | –
2 | O=C(Nc1ccc(Br)cc1)NS(=O)(=O)c1ccccc1 | 7.1 µg/mL (≈ 20 µM) | 82% | –
3 | COc1ccc(S(=O)(=O)NC(=O)Nc2ccc(Br)cc2)cc1 | 14.3 µg/mL (≈ 37.1 µM) | 99% | –
4 | Cc1ccc(S(=O)(=O)NC(=O)Sc2ccc(Cl)cc2)cc1 | 0.9 µg/mL (≈ 2.63 µM) | 33% | –
5 | O=C(Nc1ccc(C(F)(F)F)cc1)NS(=O)(=O)c1cccc(C(F)(F)F)c1 | 15.6 µg/mL (≈ 37.8 µM) | 39% | –
6 | O=C(Nc1ccc(C(F)(F)F)cc1)NS(=O)(=O)c1ccc(Cl)c(Cl)c1 | 15.5 µg/mL (≈ 37.5 µM) | 85% | –
7 | O=C(Nc1ccc(Cl)cc1)NS(=O)(=O)c1ccc(F)cc1 | 6.3 µg/mL (≈ 19.2 µM) | 79% | –
8 | Cc1ccc(S(=O)(=O)NC(=O)Nc2ccc(I)cc2)cc1 | 19.6 µg/mL (≈ 47.1 µM) | 76% | –
9 | O=C(Nc1ccc(Cl)c(Cl)c1)NS(=O)(=O)c1ccc(Cl)cc1 | 9.9 µg/mL (≈ 26.1 µM) | 85% | –
10 | O=C(Nc1ccc(C(F)(F)F)cc1)NS(=O)(=O)c1ccccc1 | 6 µg/mL (≈ 17.4 µM) | 81% | –
11 | Cc1ccc(S(=O)(=O)NC(=O)NC2CCCCC2)cc1 [GLYCYCLAMIDE] | > 20 µg/mL | – | 56%
12 | CC(C)c1ccc(S(=O)(=O)NC(=O)Nc2ccc(Cl)cc2)cc1 | 8.7 µg/mL (≈ 24.7 µM) | – | 65%
13 | O=C(Nc1ccc(Cl)cc1)NS(=O)(=O)c1ccc2c(c1)OCCO2 | 13.5 µg/mL (≈ 36.6 µM) | – | 49%
14 | Cc1ccc(S(=O)(=O)NC(=O)Nc2ccc(OC(F)(F)F)cc2)cc1 | 18.4 µg/mL (≈ 49.2 µM) | – | 17%
15 | Cc1ccc(S(=O)(=O)NC(=O)Nc2c(F)cc(F)cc2F)cc1 | > 20 µg/mL | – | 27%
16 | O=C(Nc1ccc(F)cc1)NS(=O)(=O)c1ccc2c(c1)CCC2 | > 20 µg/mL | – | 39%
17 | CCc1cccc(S(=O)(=O)NC(=O)Nc2ccc(Cl)cc2)c1 | 10.4 µg/mL (≈ 30.7 µM) | – | 95%

Row | Structure (SMILES) | IC50 (CCRF-CEM) | inhibition in vivo at 150 mg/kg [1] | inhibition in vivo at 300 mg/kg [2]
18 | COc1ccc(NC(=O)NS(=O)(=O)c2ccc(OC)cc2)cc1 | 15.3 µg/mL (≈ 45.5 µM) | – | 16%
19 | CCCc1ccc(S(=O)(=O)NC(=O)Nc2ccc(Cl)cc2)cc1 | 13.8 µg/mL (≈ 39.1 µM) | – | 79%
20 | Cc1ccc(S(=O)(=O)NC(=O)Nc2ccc(Cl)cc2C(F)(F)F)cc1 | > 20 µg/mL | – | 24%
21 | CCCCc1ccc(NC(=O)NS(=O)(=O)c2ccc(C)cc2)cc1 | 19.7 µg/mL (≈ 56.9 µM) | – | 8%
22 | O=C(Nc1ccc(Cl)cc1)NS(=O)(=O)c1ccc([N+](=O)[O-])cc1 | 12.1 µg/mL (≈ 34 µM) | – | 70%
23 | Cc1ccc(S(=O)(=O)NC(=O)Nc2ccncc2)cc1 | > 20 µg/mL | – | 24%
24 | COC(=O)c1ccc(S(=O)(=O)NC(=O)Nc2ccc(Cl)cc2)cc1 | 17.4 µg/mL (≈ 47.2 µM) | – | 49%
25 | COc1ccc(NC(=O)NS(=O)(=O)c2ccc(C)cc2)cc1Cl | > 20 µg/mL | – | 0%
26 | Cc1ccc(S(=O)(=O)NC(=O)N(C)c2ccc(Cl)cc2)cc1 | > 20 µg/mL | – | 30%
27 | CCCCCCCCc1ccc(S(=O)(=O)NC(=O)Nc2ccc(Cl)cc2)cc1 | 9 µg/mL (≈ 21.3 µM) | – | 9%
28 | CCc1cccc(NC(=O)NS(=O)(=O)c2ccc(C)cc2)c1 | > 20 µg/mL | – | 0%
29 | N#Cc1cccc(S(=O)(=O)NC(=O)Nc2ccc(Cl)cc2)c1 | 13.1 µg/mL (≈ 39 µM) | – | 19%
30 | Cc1ccc(S(=O)(=O)NC(=O)Nc2nncs2)cc1 | > 20 µg/mL | – | 16%
31 | Cc1ccc(S(=O)(=O)NC(=O)Nc2ccc(Cl)c([N+](=O)[O-])c2)cc1 | 15.8 µg/mL (≈ 42.7 µM) | – | 30%
32 | Cc1ccc(S(=O)(=O)NC(=O)NC2CCC(C)CC2)cc1 (stereo unspecified) | > 20 µg/mL | – | 2%
33 | Cc1ccc(S(=O)(=O)NC(=O)Oc2ccc(Cl)cc2)cc1 | > 20 µg/mL | – | 43%
